Reference: article PMC6490184 (ACS infectious diseases, 2019)
“Also recorded” adds a separate entry of the source. Structures can show the parent of a compound that is named as a salt. Where two headings read alike, the source gives them in different places.

Key:
[1] = test system: E. coli expressing tetracycline destructase enzymes; assay: Checkerboard whole cell inhibition assay; format: cell-based; conditions: co-administered with tetracycline antibiotics
[2] = test system: tetracycline destructase enzymes Tet(50), Tet(X), and Tet(X)_3; format: biochemical
Method in brief: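 Enzymes expressed from pET28b(+) in E. coli BL21-Star (DE3) and Ni-NTA purified. Reactions in 100 mM TAPS pH 8.5 held 504 μM NADPH, 5.04 mM MgCl2, 25.3 μM tetracycline substrate, 0.4 μM enzyme and graded inhibitor, in triplicate. Absorbance at 380 or 400 nm was followed for 4 min. Initial velocities were plotted against log[inhibitor] and fitted by nonlinear regression for IC50. Controls: no-enzyme, no-inhibitor, no-substrate.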

[3] = Non-enzymatic stability on storage and in solution; format: physicochemical; conditions: extended solution times (overnight), LCMS
Tet(X) [4] = target: T1, Tet(X) (Bacteroides thetaiotaomicron, UniProt Q93L51); assay: In vitro inhibition of Tet; format: biochemical
Tet(50) [5] = target: T2, Tet(50) (Unknown prokaryotic organism, UniProt A0A059WYP6); assay: In vitro inhibition of Tet; format: biochemical; conditions: degradation of tetracycline antibiotics by soil-derived Tet(50)
Method in brief: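 Ni-NTA-purified enzyme, dialysed into 50 mM K2HPO4 pH 8.0, 150 mM NaCl, 1 mM DTT. A380 or A400 followed continuously for 4 min. No-enzyme control was set to 1 × 10^15 inhibitor, no-inhibitor control to 1 × 10^−15. No-substrate controls were also run.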

Tet(50) [6] = target: T2, Tet(50); assay: Exposure of aDem to Tet; format: biochemical; conditions: Tet(50) with NADPH, no tetracycline, LCMS
[7] = test system: E. coli expressing Tet(X); assay: Whole cell resistance of E. coli expressing Tet; format: cell-based
Tet(X) [8] = target: T1, Tet(X); assay: Tet; format: biochemical; conditions: decrease in 440 nm absorption band and extracted mass (LCMS)
[9] = apparent IC50, Tet(X)-mediated degradation of tigecycline

| Compound | whole cell inhibition / rescue of tetracycline activity [1] | in vitro destructase inhibitory activity [2] | non-enzymatic degradation in solution [3] | IC50 (Tet(X) [4]; [9]) [nM] | further results |
| --- | --- | --- | --- | --- | --- |
| Cc1c2c(c(O)c3c(O)c(Br)ccc13)C(=O)[C@]1(O)C(=O)C(C(N)=O)=C(O)[C@@H](N(C)C)[C@@H]1C2.Cl [9-Br-aTc, (4S,4aS,12aS)-9-bromo-4-(dimethylamino)-3,10,11,12a-tetrahydroxy-6-methyl-1,12-dioxo-1,4,4a,5,12,12a-hexahydrotetracene-2-carboxamide hydrochloride] | limited activity | potent in vitro destructase inhibitory activity | some non-enzymatic degradation | – | – |
| Cc1c2c(c(O)c3c(O)ccc(Cl)c13)C(=O)[C@]1(O)C(=O)C(C(N)=O)=C(O)[C@@H](N(C)C)[C@@H]1C2 [aCTc, (4S,4aS,12aS)-7-chloro-4-(dimethylamino)-3,10,11,12a-tetrahydroxy-6-methyl-1,12-dioxo-1,4,4a,5,12,12a-hexahydrotetracene-2-carboxamide hydrochloride] | – | – | – | 400 to 1500 | – |
| CN(C)[C@@H]1C(O)=C(C(N)=O)C(=O)[C@@]2(O)C(=O)c3c(cc4c(Cl)ccc(O)c4c3O)C[C@@H]12.Cl [aDem, (4S,4aS,12aS)-7-chloro-4-(dimethylamino)-3,10,11,12a-tetrahydroxy-1,12-dioxo-1,4,4a,5,12,12a-hexahydrotetracene-2-carboxamide hydrochloride] | rescues tetracycline activity | – | – | 400 to 1500 | in vitro inhibitory activity against enzymatic degradation by Tet(50) (Tet(50) [5]): performed poorly; in vitro inhibitory activity against enzymatic degradation by Tet(50) (Tet(50) [5]; listed as 7): poor in vitro inhibitory activity; IC50 (Tet(X) [4]; apparent IC50, Tet(X)-mediated degradation of tetracycline antibiotics (tetracycline, demeclocycline)): 1000 to 4000 nM; decrease in extracted mass over time (Tet(50) [6]): no measurable decrease |
| Cc1c2c(c(O)c3c(O)ccc(I)c13)C(=O)[C@]1(O)C(=O)C(C(N)=O)=C(O)[C@@H](N(C)C)[C@@H]1C2.Cl [7-I-aTc, (4S,4aS,12aS)-4-(dimethylamino)-3,10,11,12a-tetrahydroxy-7-iodo-6-methyl-1,12-dioxo-1,4,4a,5,12,12a-hexahydrotetracene-2-carboxamide hydrochloride] | limited activity; also recorded: no inhibitory activity | potent in vitro destructase inhibitory activity | non-enzymatic degradation of 7-I-aTc in solution was observed; also recorded: some non-enzymatic degradation | – | – |
| CN(C)c1cc(NC(=O)CNC(C)(C)C)c(O)c2c1C[C@H]1C[C@H]3[C@H](N(C)C)C(O)=C(C(N)=O)C(=O)[C@@]3(O)C(O)=C1C2=O [tigecycline] | – | – | – | – | resistance, increase over empty vector controls [7]: 2 fold |
| Cc1c2c(c(O)c3c(O)cccc13)C(=O)[C@]1(O)C(=O)C(C(N)=O)=C(O)[C@@H](N(C)C)[C@@H]1C2 [aTc, anhydrotetracycline, reference compound] | performs well | – | – | – | inhibition model ([2]; Lineweaver-Burk plots, degradation of tetracycline): mixed competitive/non-competitive inhibition model; enzymatic degradation by Tet(X) (Tet(X) [8]): substrate for Tet(X); IC50 (Tet(X) [4]): 400 to 1500 nM |
